In the experiment the test system is Trypanosoma brucei rhodesiense. In words: Antitrypanosomal activity against Trypanosoma brucei rhodesiense STIB 900 after 72 hrs by alamar blue based microplate assay. In kind it is functional, organism-based. As to conditions: STIB 900, 72 h. Summed up:
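Bloodstream-form T. b. rhodesiense STIB 900, 10⁴ per well, in minimum essential medium with 2-mercaptoethanol and 15% heat-inactivated horse serum. Serial dilutions spanning […]. Incubated 37 °C, 5% CO₂, 72 h. Resazurin (Alamar Blue) then added and incubation continued. Fluorescence read at ex 536/em 588 nm as percent of control, IC50 calculated. Melarsoprol standard.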

Drawing on ChEMBL document CHEMBL1153573, “Synthesis of a series of N6-substituted adenosines with activity against trypanosomatid parasites” (Eur J Med Chem, 2009), this text covers IC50 for 15 compounds.

The structures appear in SMILES notation. Where only a bound is given, the exact number is not on record here.

In the case of `O=C(NCCOCCNc1ncnc2c1ncn2[C@@H]1O[C@H](CO)[C@@H](O)[C@H]1O)c1ccc(F)c(F)c1`, the IC50 came to 167 µM. In the case of `O=C(CCCc1ccc([N+](=O)[O-])cc1)NCCOCCNc1ncnc2c1ncn2[C@@H]1O[C@H](CO)[C@@H](O)[C@H]1O` it was 88.7 µM; in that of `CC(C)=CC(=O)NCCOCCNc1ncnc2c1ncn2[C@@H]1O[C@H](CO)[C@@H](O)[C@H]1O`, 125 µM; in that of `O=C(NCCOCCNc1ncnc2c1ncn2[C@@H]1O[C@H](CO)[C@@H](O)[C@H]1O)c1cccc(F)c1`, 13.6 µM.

As to `O=C(NCCOCCNc1ncnc2c1ncn2[C@@H]1O[C@H](CO)[C@@H](O)[C@H]1O)C(c1ccccc1)c1ccccc1`, 85.9 µM corresponded to half-maximal inhibition (IC50). This IC50 lies about 6.3-fold higher than the previous one. For `O=C(Cc1c(Cl)cccc1Cl)NCCOCCNc1ncnc2c1ncn2[C@@H]1O[C@H](CO)[C@@H](O)[C@H]1O`, inhibition was half-maximal at 49.7 µM (IC50). The same measure for `O=C(CCCOc1ccccc1)NCCOCCNc1ncnc2c1ncn2[C@@H]1O[C@H](CO)[C@@H](O)[C@H]1O`: 3.4 µM; for `O=C(NCCOCCNc1ncnc2c1ncn2[C@@H]1O[C@H](CO)[C@@H](O)[C@H]1O)c1ccc(Oc2ccccc2)cc1`: 10 µM; for `O=C(CCCc1ccccc1)NCCOCCNc1ncnc2c1ncn2[C@@H]1O[C@H](CO)[C@@H](O)[C@H]1O`: 4 µM. The same measure for `COc1ccc(C(=O)NCCOCCNc2ncnc3c2ncn3[C@@H]2O[C@H](CO)[C@@H](O)[C@H]2O)cc1OC`: more than 170 µM; for `CC(=O)Nc1ccc(C(=O)NCCOCCNc2ncnc3c2ncn3[C@@H]2O[C@H](CO)[C@@H](O)[C@H]2O)cc1`: 132 µM; for `COc1cccc(CC(=O)NCCOCCNc2ncnc3c2ncn3[C@@H]2O[C@H](CO)[C@@H](O)[C@H]2O)c1`: 132 µM.

The compound `COc1ccc(CC(=O)NCCOCCNc2ncnc3c2ncn3[C@@H]2O[C@H](CO)[C@@H](O)[C@H]2O)cc1OC` returned a half-maximal inhibitory concentration (IC50) of 9.2 µM. The same measure for `O=C(CCCc1c[nH]c2ccccc12)NCCOCCNc1ncnc2c1ncn2[C@@H]1O[C@H](CO)[C@@H](O)[C@H]1O`: 37.6 µM; for `O=C(Cc1cccc2ccccc12)NCCOCCNc1ncnc2c1ncn2[C@@H]1O[C@H](CO)[C@@H](O)[C@H]1O`: more than 170 µM.
